zVAD death inh: inhibitors of zVAD-triggered necroptosis, primary screen, L929 cells; AID 1377, 2008; viability rescue, % at 10 µM; 220,000 tested, 0.38% active; L929 zVAD necroptosis rescue, ATP luminescence, 24 h; with zVAD 60 µM;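 active = activation, scaled between plate controls, above about 75%, limit read from the data; inactive = activation under that limit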;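 note: 0% = zVAD with DMSO and 100% = DMSO alone without zVAD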
Mdm2 ligase inh: MDM2-luciferase reporter signal enhancers, primary screen, MDM2 E3 ligase inhibitor project, cell-based, luminescence, 1536-well | E3 ubiquitin-protein ligase Mdm2 (Homo sapiens), Q00987 | cell-based MDM2 ubiquitination luciferase reporter, 2 h; 0 = plate control, 100 = twice control, blank-subtracted | AID 1230, 2008 | signal enhancement, % at 5 µM | 210,000 tested, 0.11% active;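 active = signal enhancement of 30% or more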;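 note: luminescence tracks abundance of the self-degrading MDM2-luciferase fusion protein; higher signal means inhibition of MDM2 E3 ligase activity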
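Test system: stable mammalian line carrying autodegrading MDM2–luciferase fusion reporter; quantity: 2000 cells in each well; times: 4 h cell settling then 2 h compound exposure, 37 °C; detection: luminescence with SteadyLite reagent, 15 min at room temperature; evaluation: percent signal gain over controls, blank-subtracted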
Wee1 degr inh: Wee1 degradation inhibitors, primary screen, cell-based, HeLa, Wee1K328M-luciferase, luminescence. Wee1-like protein kinase (Homo sapiens), P30291. HeLa Luc-Wee1K328M stability; 100% = proteasome inhibitor MG132 effect. reporter increase, % at 5 µM. 220,000 tested, 1.2% active;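 active = activation above the mean of all tested compounds plus 3 SD, set per screening run, cut at about 8.8% in these data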;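 note: cells exposed to compound for 20 h before luminescence read; 0% = DMSO alone and 100% = MG132 at 30 µM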
Target sequence (P30291 whole entry K328M): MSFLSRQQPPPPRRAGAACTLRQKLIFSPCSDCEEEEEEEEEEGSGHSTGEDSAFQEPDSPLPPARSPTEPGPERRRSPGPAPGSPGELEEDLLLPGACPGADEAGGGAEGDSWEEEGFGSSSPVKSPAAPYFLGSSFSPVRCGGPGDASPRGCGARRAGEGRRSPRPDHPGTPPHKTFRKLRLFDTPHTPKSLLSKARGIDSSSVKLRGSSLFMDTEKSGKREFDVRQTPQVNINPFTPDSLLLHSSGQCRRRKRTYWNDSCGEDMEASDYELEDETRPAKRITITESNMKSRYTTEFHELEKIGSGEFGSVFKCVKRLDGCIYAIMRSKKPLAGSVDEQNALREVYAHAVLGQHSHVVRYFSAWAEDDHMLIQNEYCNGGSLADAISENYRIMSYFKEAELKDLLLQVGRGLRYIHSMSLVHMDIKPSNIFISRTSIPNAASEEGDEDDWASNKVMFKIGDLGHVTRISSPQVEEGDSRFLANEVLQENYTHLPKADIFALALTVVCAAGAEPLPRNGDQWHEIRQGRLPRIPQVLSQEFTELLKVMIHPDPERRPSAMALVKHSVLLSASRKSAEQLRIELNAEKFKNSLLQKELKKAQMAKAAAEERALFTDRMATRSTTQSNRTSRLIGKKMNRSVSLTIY
TNF death inh: inhibitors of TNF-alpha triggered necroptosis, primary screen, cell-based, Jurkat FADD-/-, single concentration | Jurkat FADD-/- TNF necroptosis rescue, ATP luminescence, 24 h; 0 = TNF only, 100 = no-TNF cells | activation (protection from cell death), % at 10 µM | 220,000 tested, 0.068% active | AID 463075, 2010;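 active = activation, meaning protection from cell death, of at least 50% relative to plate controls; inactive = activation below 50%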;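 note: necroptosis triggered by 40 ng/mL TNF-alpha added together with compound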
Pf gamet viab: late stage P. falciparum gametocyte viability inhibitors, primary screen, ATP luminescence, HTS; P. falciparum stage V gametocytes, 24 h; 150,000 tested, 0.065% active; inhibition, % at 10.9 µM;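 active = inhibition above the mean plus 3 SD of compounds within the control limits, set per campaign, cut at about 38% in these data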;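 note: 0% = DMSO wells and 100% = medium only without gametocytes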
An asterisk follows results filed as active; . = no result shown. Most compounds without a hit are left out; they make up all but 1.6% or so of the library.

SMILES	zVAD death inh	Mdm2 ligase inh	Wee1 degr inh	TNF death inh	Pf gamet viab
CC(C)(C)/C(O)=C/c1nc2ccccc2[nH]c1=O	1	-14	-3	2	-10
COc1ccc(-n2cnc3sc4c(c3c2=O)CCCC4)cc1	2	-4	0	8	7
COC(=O)Cc1[nH]nc2c1C(c1c[nH]c3ccccc13)C(C#N)=C(N)O2 (centres undefined)	1	-6	1	-8	.
COc1ccc2cc(C3C(C#N)=C(N)OC(C)=C3C(C)=O)c(Cl)nc2c1 (centres undefined)	0	-15	9.0*	-2	-10
CCOc1ccc(-n2nc(C(=O)NCCOC)c3ccccc3c2=O)cc1	0	-2	0	0	-3
O=c1c2ccccc2oc2ccc(NCCCn3ccnc3)cc12	.	.	.	.	-27
COC(C(=O)Nc1ccc(F)c(F)c1)c1ccccc1 (centres undefined)	13	.	3	99*	5
O=S(=O)(N1CCCCC1)N1CCCN(S(=O)(=O)N2CCCCC2)CC1	0	-16	3	-1	-13
O=C1CCC(=O)N1c1ccc(NC2CCN(Cc3ccccc3)CC2)c([N+](=O)[O-])c1	1	5	1	1	11
COC(=O)c1[nH]c2c(c1C)C(=O)CC(c1cccs1)C2 (centres undefined)	-1	-1	4	-17	-6
Cc1ccc(Nc2n[nH]c(C)c2[N+](=O)[O-])cc1	2	-18	1	2	.
CCC(C(=O)NC1CCCCC1)N(Cc1cccs1)C(=O)c1snc(C(N)=O)c1N (centres undefined)	1	-2	9.8*	0	-6
COC(=O)CSC1=C(C#N)C(=O)NC(c2ccccc2)S1 (centres undefined)	0	40*	-1	-11	.
COc1cc(NC(=O)c2cc3sccc3n2C)cc(OC)c1	1	-7	9.0*	-8	.
O=C(c1ccco1)n1nc(-c2ccccc2)nc1SCc1ccccc1	0	-22	4	2	.
CCCCNCc1nc2ccccc2c(=O)[nH]1	15	-12	8.9*	1	-6
Cc1nnc(SCC(=O)N(C)C2CCS(=O)(=O)C2)n1Cc1ccccc1 (centres undefined)	11	2	-3	0	13
O=c1c2ccccc2nc(-c2ccc(F)cc2)n1NCc1ccccc1O	1	-4	-2	0	-24
COc1cc(C=O)ccc1OCCCOc1ccc([N+](=O)[O-])cc1	0	.	9.9*	2	.
COCCN(C(=O)CNC(=O)c1cccs1)C(C(=O)NC1CCCC1)c1cccs1 (centres undefined)	-1	-14	9.8*	-1	15
Cc1ccc(O)c(CP(=O)(c2ccccc2)c2ccccc2)c1	0	18	9.4*	1	1
O=C(c1ccc(COc2ccc3c(c2)CCC3)o1)N1CCN(c2ccccc2)CC1	1	.	-2	-1	-5
CCCc1cc(=O)[nH]c(SCC(=O)N2CCN(S(=O)(=O)c3ccc4ccccc4c3)CC2)n1	1	-16	1	1	64*
CCCCP(=O)(CCCC)Cc1ccccc1O	0	-4	9.4*	-2	10
COc1ccccc1C(=O)C1CCCN(C(=O)CSc2ccccn2)C1 (centres undefined)	0	-9	10*	0	-5
SMILES	zVAD death inh	Mdm2 ligase inh	Wee1 degr inh	TNF death inh	Pf gamet viab
N#CCC(=O)Nc1ccc(C(=O)OCC(=O)Nc2ccccc2Sc2ccccc2)cc1	42	-6	1	0	40*
Cc1c(N2C(=O)C(=O)/C(=C(/O)c3ccccc3)C2c2ccc(F)cc2)c(=O)n(-c2ccccc2)n1C (centres undefined)	1	-16	-2	1	0
O=C(Nc1nc2ccccc2[nH]1)C1CC1	5	-11	8	-2	-9
Cc1nnc(SCC(=O)NCc2ccc(Cl)cc2)[nH]c1=O	3	8	-4	0	-2
CC(=O)c1cccc(NC(=O)COC(=O)c2ccc3c(c2)OCCO3)c1	4	-3	4	1	8
Clc1ccc(-c2ccc(SCc3ccccn3)nn2)cc1	0	6	10*	2	2
CC(=O)Nc1ccc(S(=O)(=O)Nc2ccc(Cl)cn2)cc1	.	.	.	.	-4
COCCCNC(=O)Nc1ccc(F)cc1F	0	1	-2	-1	.
O=C(N/N=C/c1ccc(Cl)cc1Cl)c1cccc(F)c1	0	-7	1	-9	.
O=C(NCCN1CCNCC1)c1ccccc1O	.	.	.	.	-54
COC(=O)c1ccc(OCC(O)Cn2nnc3ccccc32)cc1 (centres undefined)	0	-5	2	-2	13
COc1ccc(N2CCN(C(=O)CN(C3CCCCC3)S(C)(=O)=O)CC2)cc1	2	-48	9.1*	1	.
O=C1N(C2CCCC2)C[C@@H]2C[C@@H](c3cn[nH]c3-c3ccc(Cl)cc3)N3CCC[C@@]123	-1	-9	-3	1	0
N#Cc1cnc(N)c(Br)c1	10	-20	11*	0	.
CC(C)n1cc(CN2CCCC(CO)(Cc3cccc(Cl)c3)C2)cn1 (centres undefined)	-2	-7	10*	1	6
O=C(Oc1ccc(-c2cnc3ccccc3n2)cc1)c1cc([N+](=O)[O-])ccc1Cl	73	-4	2	-1	-16
CCOC(=O)N1CCN(C(=O)CCNS(=O)(=O)c2cc(Br)cnc2N)CC1	86*	-3	-2	18	.
CC1CCCCC1NC(=O)C1CCN(S(=O)(=O)c2cccc3nsnc23)CC1 (centres undefined)	0	0	-2	1	.
Clc1ccc(Oc2cnns2)cc1Cl	0	-16	-2	0	.
O=C(CSc1nnc2ccccn12)c1ccc(Cl)cc1	0	-11	7	0	4
O=C(Nc1nccs1)c1cccc2ccccc12	.	.	.	.	1
COC(=O)c1ccc(/C=N/OCC(=O)NC2CCCCCCC2)cc1	78*	-9	0	0	9
CCOc1ccc2nc(NC(=O)CCn3cccc3)sc2c1	85*	-3	6	6	.
Cc1nc(N2CCOCC2)nc(Oc2ccccc2)c1[N+](=O)[O-]	-1	-14	9.2*	-4	3
Cc1ccc(S(=O)(=O)N2CCN(C(=O)CC(C)C)CC2)cc1	-1	32*	1	1	.
Cc1noc(C)c1COc1cccc(C(=O)Nc2ccc(C#N)cc2)c1	1	-7	0	-3	.
CCOc1cnn(-c2cc(Oc3ccc(C)cc3)ncn2)c(=O)c1Cl	0	-10	0	0	.

Screening results from PubChem BioAssay.
